Series [1] is described as follows: Drug accumulation in human HEK-293T cells transfected with RFP-fused human HCN1 assessed as increase in fluorescent signal at 30 uM measured for 25 mins by fluorescent microscopic analysis. It is filed as ADME, cell-based. The procedure, abridged: (§1)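 HEK293T cells incubated with 30 μM compound in buffer for 15 min, or perfused for 5 min. Intracellular autofluorescence (excitation 405 nm, emission 518 nm) imaged by fluorescence microscopy, with images taken during 10 min of washout.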

A short description of series [2]: In vivo inhibition of HCN4 in Zebrafish larvae assessed as reduction in heart rate at 1 mM administered at 48 hpf along with 0.5 mW/mm2 of UV light irradiation exposure at 365 nm measured upto 60 mins (reference value: 84 +/- 1 %). The series is classed as functional, Danio rerio.
The subject of another series is HEK-293T. The series can be described thus: Cytotoxicity against human HEK-293T cells assessed as reduction in cell viability at 100 uM incubated upto 48 hrs by live/dead TM red staining based fluorescent microscopic analysis. It is filed as toxicity. The essentials: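 HEK293T cells in DMEM high-glucose with 10% FBS and 1% PenStrep, treated at 80-90% confluency with 100 μM compound added to growth medium; untreated and 0.5% DMSO controls, heat-killed (60 °C, 20 min) positive control. After 8, 16, 24 or 48 h, cells detached, stained with LIVE-DEAD NearIF in PBS, imaged at 640 nm excitation; dead cells counted in three random quadrants per triplicate.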

Series [3] in a line: Solubility of compound in HEPES buffer at pH 7.4 by UV-Visible spectra analysis. The series is classed as physicochemical.
A short description of series [4]: Fluorescence property of compound in HEPES buffer at pH 7.4 assessed as quantum yield at 1.5 mM under irradiation with 365 nm light by UV-Visible spectra analysis. The series is classed as physicochemical. The conditions noted are these: pH 7.4, 1500 µM.
A short description of series [5]: Drug accumulation in human HEK-293T cells transfected with RFP-fused human HCN1 assessed as increase in fluorescent signal at 30 uM incubated for 15 mins by fluorescent microscopic analysis. The series is classed as ADME, cell-based. The conditions noted are these: 0.25 h. The procedure, abridged:
as §1

Series [6] in a line: Fluorescence property of compound in HEPES buffer at pH 7.4 assessed as quantum yield at 1.5 mM under irradiation with 440 nm light by UV-Visible spectra analysis. It is filed as physicochemical. The conditions noted are these: pH 7.4, 1500 µM.
The nature of series [7]: Fluorescence property of compound in HEPES buffer at pH 7.4 assessed as quantum yield at 1.5 mM under irradiation with 395 nm light by UV-Visible spectra analysis. The series is classed as physicochemical. The conditions noted are these: pH 7.4, 1500 µM.
The nature of series [8]: In vivo inhibition of HCN4 in Zebrafish larvae assessed as reduction in heart rate at 1 mM administered at 48 hpf along with 2 mW/mm2 of blue light irradiation exposure at 436 nm measured upto 60 mins (reference value: 80 +/- 1 %). The series is classed as functional, Danio rerio.
Series [9] relates to Neuron. As to the kind of experiment: Inhibition of HCN in mouse brain neuron assessed as reduction of hyperpolarization-activated current (Ih) at 100 uM at holding potential of -70 to -120 mV with UV light irradiation at 365 nm by whole cell patch clamp electrophysiology. It is filed as tissue-based. The essentials:
(§2)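 Dendritic whole-cell recordings on L5 neurons of medial prefrontal cortex in acute slices from male mice (2-3 months), aCSF at 32-34 °C with D-APV, DNQX, CGP and gabazine. Ih evoked by steps to -120 mV (1.8 s) then +5 mV (0.15 s) from -70 mV holding. Compound bath-perfused at 30 or 100 μM with 365 nm illumination of the slice (23.5 mW); steady-state current compared before and at full effect; paired t-test.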

The target of series [10] is T1, Potassium/sodium hyperpolarization-activated cyclic nucleotide-gated channel 1 (Homo sapiens) (UniProt O60741).
T1 sequence (whole entry): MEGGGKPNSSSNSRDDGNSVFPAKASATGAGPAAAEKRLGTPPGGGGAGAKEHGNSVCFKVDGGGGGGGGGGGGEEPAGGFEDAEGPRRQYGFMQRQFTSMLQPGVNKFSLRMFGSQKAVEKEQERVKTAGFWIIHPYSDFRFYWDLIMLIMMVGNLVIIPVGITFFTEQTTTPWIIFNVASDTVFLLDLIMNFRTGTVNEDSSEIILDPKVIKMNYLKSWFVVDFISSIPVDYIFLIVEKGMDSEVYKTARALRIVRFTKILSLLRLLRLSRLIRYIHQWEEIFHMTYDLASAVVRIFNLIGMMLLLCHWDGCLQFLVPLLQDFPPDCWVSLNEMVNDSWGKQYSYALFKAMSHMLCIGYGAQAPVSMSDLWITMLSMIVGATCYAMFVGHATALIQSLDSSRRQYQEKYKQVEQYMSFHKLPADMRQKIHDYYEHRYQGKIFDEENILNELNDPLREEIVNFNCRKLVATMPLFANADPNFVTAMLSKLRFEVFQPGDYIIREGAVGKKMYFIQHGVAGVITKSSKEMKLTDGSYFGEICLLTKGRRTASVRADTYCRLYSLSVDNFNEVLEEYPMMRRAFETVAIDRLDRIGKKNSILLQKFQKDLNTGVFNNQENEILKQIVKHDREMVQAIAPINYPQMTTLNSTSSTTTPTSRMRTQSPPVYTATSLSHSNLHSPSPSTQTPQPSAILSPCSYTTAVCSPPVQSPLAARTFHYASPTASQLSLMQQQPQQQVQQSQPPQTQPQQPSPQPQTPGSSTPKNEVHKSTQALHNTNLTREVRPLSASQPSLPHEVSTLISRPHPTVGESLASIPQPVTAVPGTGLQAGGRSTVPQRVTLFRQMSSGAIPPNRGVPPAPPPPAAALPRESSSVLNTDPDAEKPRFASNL
The series can be described thus: Inhibition of RFP-fused human HCN1 transfected in HEK-293T cells at 100 uM at holding potential of -110 mV under UV light exposure by whole cell patch clamp electrophysiology. It is filed as cell-based. The procedure, abridged:
(§3)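 RFP-hHCN1 transiently expressed in HEK293T; whole-cell patch clamp at room temperature, 5 kHz sampling, 1 kHz filter. Steps to -110 mV (1.8 s) and +5 mV (0.5 s) every 5.5 s from -20 mV holding. Compound added to extracellular solution by perfusion, either in the dark, pre-illuminated (395 nm 0.5 mW/mm2, or 440 nm 1 mW/mm2 for 1 min) or illuminated during perfusion. Fractional block = current reduction/control current; mean ± SEM.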

The target in series [11] is T1, Potassium/sodium hyperpolarization-activated cyclic nucleotide-gated channel 1 (Homo sapiens). As to the kind of experiment: Inhibition of RFP-fused human HCN1 transfected in HEK-293T cells at 100 uM at holding potential of -110 mV under dark condition by whole cell patch clamp electrophysiology. The series is classed as cell-based. The essentials:
as §3

The nature of series [12]: Stability in human plasma at 40 mM incubated upto 24 hrs by UV-HPLC analysis. The series is classed as ADME, cell-free. The following applies: 1000 µM, in the assay text read “1 mM” for “40 mM”. The procedure, abridged:
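A 40 mM stock was added to human plasma (10 into 390 parts) and incubated at 37 °C for 24 h, in duplicate. At time points, aliquots were quenched in 3 volumes of cold acetonitrile, centrifuged at 4 °C for 10 min, filtered and analysed by HPLC-UV (C18, TFA water/acetonitrile gradient, detection at 280 nm).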

Series [13] relates to Neuron. As to the kind of experiment: Inhibition of HCN in mouse brain neuron assessed as reduction of hyperpolarization-activated current (Ih) at 30 uM at holding potential of -70 to -120 mV with UV light irradiation at 365 nm by whole cell patch clamp electrophysiology. The series is classed as tissue-based. The procedure, abridged:
as §2

Series [14] concerns the target T1, Potassium/sodium hyperpolarization-activated cyclic nucleotide-gated channel 1 (Homo sapiens). The series can be described thus: Inhibition of RFP-fused human HCN1 transfected in HEK-293T cells at 100 uM at holding potential of -110 mV pre-exposed with 1 mW/mm2 of blue light irradiation at 440 nm by whole cell patch clamp electrophysiology relative to IVA. The series is classed as cell-based. The essentials: as §3

Series [15] has the same target. As to the kind of experiment: Inhibition of RFP-fused human HCN1 transfected in HEK-293T cells at 30 uM at holding potential of -110 mV pre-exposed with 0.5 mW/mm2 of UV light irradiation at 395 nm by whole cell patch clamp electrophysiology relative to IVA. The series is classed as cell-based. The essentials: as §3
The target is the same in series [16]. The series can be described thus: Inhibition of RFP-fused human HCN1 transfected in HEK-293T cells at 100 uM at holding potential of -110 mV with 1 mW/mm2 of blue light irradiation exposure at 440 nm by whole cell patch clamp electrophysiology relative to IVA. The series is classed as cell-based. The essentials: as §3
For series [17] the target is unchanged. The series can be described thus: Inhibition of RFP-fused human HCN1 transfected in HEK-293T cells at 30 uM at holding potential of -110 mV with 0.5 mW/mm2 of UV light irradiation exposure at 395 nm by whole cell patch clamp electrophysiology relative to IVA. It is filed as cell-based. The essentials: as §3
Series [18] shares this target. The series can be described thus: Inhibition of RFP-fused human HCN1 transfected in HEK-293T cells at 30 uM at holding potential of -110 mV with 0.5 mW/mm2 of UV light irradiation exposure at 395 nm by whole cell patch clamp electrophysiology. It is filed as cell-based. The procedure, abridged:
as §3

The target is the same in series [19]. As to the kind of experiment: Inhibition of RFP-fused human HCN1 transfected in HEK-293T cells at 30 uM at holding potential of -110 mV with 1 mW/mm2 of blue light irradiation exposure at 440 nm by whole cell patch clamp electrophysiology relative to IVA. It is filed as cell-based. The essentials:
as §3

For series [20], the system named is Neuron. As to the kind of experiment: Inhibition of HCN in mouse brain neuron assessed as reduction of hyperpolarization-activated current (Ih) at 30 to 100 uM at holding potential of -70 to -120 mV with UV light irradiation at 365 nm by whole cell patch clamp electrophysiology. The series is classed as tissue-based. The following applies: dose 30-100 µM. The essentials: as §2

Series [21] concerns the target T1, Potassium/sodium hyperpolarization-activated cyclic nucleotide-gated channel 1 (Homo sapiens). The series can be described thus: Inhibition of RFP-fused human HCN1 transfected in HEK-293T cells at 30 uM at holding potential of -110 mV pre-exposed with 0.5 mW/mm2 of UV light irradiation at 395 nm by whole cell patch clamp electrophysiology. It is filed as cell-based. The procedure, abridged:
as §3

Calls of active or inactive are those of the source. No cut-off for these calls is given here.

The results in this text go back to ChEMBL document CHEMBL5608236, “A Photoactivatable Version of Ivabradine Enables Light-Induced Block of HCN Current In Vivo” (J Med Chem, 2024).

As to `COc1cc2c(cc1OC)CC(=O)N(CCC[N+](C)(Cc1ccc3ccc(O)c(Br)c3n1)C[C@H]1Cc3cc(OC)c(OC)cc31)CC2.CS(=O)(=O)[O-]` (stereo not given in full), the Drug uptake result in series [1] and in series [5] was “Active” each time. The entries for the “inhibition (INH)” value in [2] and in series [8] were 51% and 49%, respectively. Moreover, the Activity result with HEK-293T was “Non-Toxic”; in series [4] it was 0.091; in series [6], 0.051; in series [7] it was 0.041. The compound further registered a solubility in [3] of 550 µM.

For `OCc1ccc2ccc(O)c(Br)c2n1`, the inhibition entry (in the series on Neuron [9]; in [10]; in [11]) was “inactive” each time. The Activity entry with HEK-293T was “Non-Toxic”.

As to `COc1cc2c(cc1OC)CC(=O)N(CCC[N+](C)(Cc1ccc3ccc(O)c(Br)c3n1)C[C@H]1Cc3cc(OC)c(OC)cc31)CC2.[OH-]` (stereo not given in full), the “inhibition (INH)” value in series [2] stood at 49%; in series [8] it was 51%. For the same compound, the solubility in series [3] amounted to 430 µM. Further, in series [12], the Stability result is reported as “Stable”. The values for the Activity in series [4], in [6] and in [7] were 0.073, 0.062 and 0.034, respectively.

For `COc1cc2c(cc1OC)CC(=O)N(CCCN(C)C[C@H]1Cc3cc(OC)c(OC)cc31)CC2`, the inhibition result in the series on Neuron [13] was “Active”.

As for `COc1cc2c(cc1OC)CC(=O)N(CCC[N+](C)(Cc1ccc3ccc(O)c(Br)c3n1)C[C@H]1Cc3cc(OC)c(OC)cc31)CC2` (stereo not given in full), the inhibition in series [14] turned out to be 85%; in [15], 95%; in [16], 85%; in series [17], 85%; in series [19] it was 65%. Besides, the inhibition result (in [18]; in the series with Neuron [20]; in [21]) was “Active” throughout. Moreover, in series [11], the inhibition result is “inactive”.
